Broadly, the inhibition is the drop in the measured response relative to a control, in per cent. As a reminder, the IC50 is the concentration needed to halve the response being measured.

SMILES strings stand for the structures. Calls of active or inactive are those of the source. No cut-off for these calls is given here.

In assay [1] the target is Amyloid-beta precursor protein (Homo sapiens) (UniProt P05067). Nature of the assay: Inhibition of amyloid beta (1 to 42) peptide (unknown origin) self aggregation-induced cytotoxicity in E17 Sprague-Dawley rat primary cortical neurons assessed as neuroprotective activity by measuring increase in cell viability at 1 uM after 24 hrs by MTT assay. The method, boiled down: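 Rat E17 primary cortical neurons after 9 days in culture. Aβ1-42 samples, prepared as for the dot blot (± Cu2+, ± compound), added to the cultures at 1 µM for 24 h. Viability by MTT, normalized to the vehicle group. EGCG and clioquinol as positive controls.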
Sequence of Amyloid-beta precursor protein (Homo sapiens) (P05067 whole entry): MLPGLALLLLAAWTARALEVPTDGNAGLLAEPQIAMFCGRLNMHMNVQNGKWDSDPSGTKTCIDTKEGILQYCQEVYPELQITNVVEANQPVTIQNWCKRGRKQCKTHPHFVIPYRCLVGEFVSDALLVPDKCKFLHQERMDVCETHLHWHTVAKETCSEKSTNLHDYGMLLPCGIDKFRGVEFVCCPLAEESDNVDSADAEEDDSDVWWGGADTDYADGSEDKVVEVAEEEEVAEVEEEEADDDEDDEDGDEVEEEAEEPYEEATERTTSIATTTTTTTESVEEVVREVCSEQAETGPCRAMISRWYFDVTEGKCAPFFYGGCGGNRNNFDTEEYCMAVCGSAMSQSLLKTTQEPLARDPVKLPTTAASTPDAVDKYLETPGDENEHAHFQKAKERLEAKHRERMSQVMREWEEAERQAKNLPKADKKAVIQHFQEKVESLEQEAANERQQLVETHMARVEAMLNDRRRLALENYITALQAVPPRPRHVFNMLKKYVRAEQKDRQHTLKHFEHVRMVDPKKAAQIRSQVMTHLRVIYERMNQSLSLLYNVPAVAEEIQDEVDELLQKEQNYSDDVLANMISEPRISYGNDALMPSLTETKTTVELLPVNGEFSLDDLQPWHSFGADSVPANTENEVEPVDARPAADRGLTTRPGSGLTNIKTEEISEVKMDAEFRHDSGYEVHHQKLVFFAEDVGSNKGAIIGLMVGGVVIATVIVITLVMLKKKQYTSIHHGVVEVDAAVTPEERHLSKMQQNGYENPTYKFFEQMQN
(Tetrazolium assays rely on reduction of a dye to a coloured formazan, in cell work by metabolically active cells.)

The target of assay [2] is T1, Amine oxidase [flavin-containing] A (Homo sapiens, UniProt P21397).
T1 sequence (P21397 whole entry): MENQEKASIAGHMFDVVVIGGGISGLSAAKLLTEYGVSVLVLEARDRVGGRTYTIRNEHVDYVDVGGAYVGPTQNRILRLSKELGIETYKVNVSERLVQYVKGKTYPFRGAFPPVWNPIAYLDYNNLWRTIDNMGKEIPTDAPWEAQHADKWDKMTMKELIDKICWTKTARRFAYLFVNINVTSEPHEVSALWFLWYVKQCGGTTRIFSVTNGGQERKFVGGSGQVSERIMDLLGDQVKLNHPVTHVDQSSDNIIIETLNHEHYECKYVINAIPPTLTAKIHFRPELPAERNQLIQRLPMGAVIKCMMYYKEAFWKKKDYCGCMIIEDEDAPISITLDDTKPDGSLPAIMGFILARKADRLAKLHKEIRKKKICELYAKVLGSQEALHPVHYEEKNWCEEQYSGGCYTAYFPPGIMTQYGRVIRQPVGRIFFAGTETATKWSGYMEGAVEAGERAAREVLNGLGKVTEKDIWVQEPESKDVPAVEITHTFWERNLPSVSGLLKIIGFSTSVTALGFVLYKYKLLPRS
Kind of assay: Inhibition of recombinant human MAOA at 50 uM using p-tyramine as substrate preincubated for 15 mins followed by substrate addition measured after 15 mins by Amplex red reagent based fluorescence assay. The conditions noted are these: 0.25 h. The method, boiled down: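 Recombinant human MAO-A (12.5 µg/mL) or MAO-B (75 µg/mL) preincubated 15 min at 37 °C with compound (diluted from 10 mM DMSO stock in 50 mM KH2PO4, pH 7.4). Amplex Red working solution added: 2 mM p-tyramine (MAO-A) or benzylamine (MAO-B), 2 U/mL HRP. After 15 min at 37 °C, fluorescence read (ex 545/em 590), background from enzyme-free wells subtracted.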

The target in assay [3] is T1, Amine oxidase [flavin-containing] A. Kind of assay: Inhibition of recombinant human MAOA using p-tyramine as substrate preincubated for 15 mins followed by substrate addition measured after 15 mins by Amplex red reagent based fluorescence assay.
The target of assay [4] is T2, Amine oxidase [flavin-containing] B (Homo sapiens, UniProt P27338).
T2 sequence (P27338 whole entry): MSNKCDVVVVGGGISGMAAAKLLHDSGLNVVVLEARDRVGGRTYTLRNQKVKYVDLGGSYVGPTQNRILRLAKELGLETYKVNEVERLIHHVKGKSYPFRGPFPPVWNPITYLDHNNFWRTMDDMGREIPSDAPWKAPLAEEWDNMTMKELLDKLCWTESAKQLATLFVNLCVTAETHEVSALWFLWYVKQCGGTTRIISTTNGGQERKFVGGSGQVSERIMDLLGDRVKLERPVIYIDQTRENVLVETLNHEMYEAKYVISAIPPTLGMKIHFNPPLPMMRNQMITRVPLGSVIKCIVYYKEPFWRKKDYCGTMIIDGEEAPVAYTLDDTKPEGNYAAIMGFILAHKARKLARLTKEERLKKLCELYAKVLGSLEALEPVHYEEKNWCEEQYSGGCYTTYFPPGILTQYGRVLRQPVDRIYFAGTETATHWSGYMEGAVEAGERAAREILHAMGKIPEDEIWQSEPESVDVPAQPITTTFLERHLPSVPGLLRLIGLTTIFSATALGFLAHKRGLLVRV

Assay [5] in a line: Inhibition of Cu2+-induced amyloid beta (1 to 42 residues) (unknown origin) aggregation assessed as reduction in amyloid beta fibril load at 50 uM after 24 hrs by phosphotungstic acid staining-based transmission electron microscopic method. The method, boiled down: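 Aβ1-42 (25 µM) ± CuCl2 (25 µM) ± compound (50 µM) in HEPES/NaCl pH 6.6, incubated 24 h at 37 °C. Aliquots placed on carbon-coated copper grids for 30 min, stained 20 s with 2% phosphotungstic acid, imaged by TEM. Clioquinol as comparator.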

The nature of assay [6]: Inhibition of Cu2+-mediated amyloid beta (1 to 42) (unknown origin) aggregation at 50 uM after 24 hrs by dot blot assay. In short, it runs like this: (§1)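 Aβ1-42 (2000 µM stock in 1% ammonium hydroxide) diluted in […], pH 6.6. Peptide 25 µM ± Cu(II) 25 µM ± compound 50 µM, incubated 37 °C for 24 h. Samples spotted on nitrocellulose, blocked in 5% milk, probed overnight at 4 °C with A11 (oligomers) or 6E10 (total Aβ), HRP secondary, densitometry. N = 4, mean ± SEM; EGCG control.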

The next assay addresses Butyrylcholinesterase (Rattus norvegicus, UniProt Q9JKC1). Nature of the assay: Inhibition of BuChE in rat serum using butyrylthiocholine iodide as substrate after 20 mins by Ellman's method.
The target of assay [7] is Amyloid-beta precursor protein (Homo sapiens) (UniProt P05067). Kind of assay: Inhibition of amyloid beta (1 to 42) (unknown origin) self aggregation at 50 uM incubated at 37 degC for 24 hrs by dot immunoblot assay. In short, it runs like this: as §1
Another assay concerns Mus musculus. Nature of the assay: Reversal of scopolamine-induced dementia in ICR mouse assessed as decrease in escape latency time at 30 mg/kg, po administered 40 mins prior to scopolamine-challenge by water maze test. It is filed as functional, organism-based. The method, boiled down: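 Test compound as HCl salt, 30 mg/kg intragastric, given 40 min before scopolamine (4.5 mg/kg i.p.), which was given 20 min before the water maze. Escape latency and errors (entries into no-exit paths) recorded; mean ± SEM.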

The nature of assay [8]: Antioxidant activity assessed as inhibition of Cu2+-mediated redox cycling induced hydroxyl radicals generation at 15 uM in presence of ascorbate by fluorescence assay. The method, boiled down:
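Hydroxyl radicals from Cu(II) (5 µM) and ascorbate (150 µM), with deferoxamine 1 µM, in PBS (20 mM, 100 mM NaCl, pH 7.4, 0.1% methanol). Ligand at 15 µM, with EDTA as positive control. Conversion of coumarin-3-carboxylic acid (50 µM) to fluorescent 7-hydroxy-CCA followed at 37 °C (ex 395/em 450 nm). Run in triplicate.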

The nature of assay [9]: Metal chelating activity assessed as compound-Fe3+ complex formation at 40 uM in presence of FeCl3 after 30 mins by UV-visible spectrophotometric analysis. In short, it runs like this:
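UV–vis spectra (200–500 nm) of compound at 40 µM final, alone or with CuCl2, FeSO4, FeCl3 or ZnCl2 (20 µM final), after 30 min in 20 mM HEPES, 150 mM NaCl, pH 7.4, at room temperature.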

Sequence of Butyrylcholinesterase (Q9JKC1 whole entry): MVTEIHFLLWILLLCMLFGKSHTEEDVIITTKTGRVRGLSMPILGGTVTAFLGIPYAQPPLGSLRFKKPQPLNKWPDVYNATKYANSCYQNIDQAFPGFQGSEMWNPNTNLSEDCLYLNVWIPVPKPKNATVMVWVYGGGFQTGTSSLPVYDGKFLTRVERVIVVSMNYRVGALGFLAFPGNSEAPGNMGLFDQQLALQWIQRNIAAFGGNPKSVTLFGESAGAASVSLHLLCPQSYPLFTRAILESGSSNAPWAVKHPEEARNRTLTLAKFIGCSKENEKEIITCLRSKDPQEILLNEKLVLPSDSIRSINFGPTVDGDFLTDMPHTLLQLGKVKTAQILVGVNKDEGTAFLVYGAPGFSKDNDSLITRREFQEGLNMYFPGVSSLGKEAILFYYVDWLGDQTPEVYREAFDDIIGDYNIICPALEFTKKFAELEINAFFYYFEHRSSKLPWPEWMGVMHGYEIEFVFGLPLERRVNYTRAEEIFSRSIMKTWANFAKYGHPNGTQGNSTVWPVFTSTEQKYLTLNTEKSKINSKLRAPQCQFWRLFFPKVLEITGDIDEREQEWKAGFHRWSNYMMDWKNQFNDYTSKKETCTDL

Consider `C#CCN(C)Cc1cn(-c2cc(NC(=S)NCC)ncn2)cn1`, for which the result in assay [1] and in [9] was inactive. Besides, the inhibition at 50 µM in [2] worked out at 20.2%. The IC50 in [3] was more than 50 µM; in assay [4], 1.43 µM; at Butyrylcholinesterase it was more than 40 µM. The inhibition entry in assay [5] and in [6] was “Active” throughout. In addition, the inhibition entry in assay [7] is “inactive”. Besides, the result (in the assay with Mus musculus; in assay [8]) was Active.

These data come from ChEMBL document CHEMBL4138195, “Discovery of novel propargylamine-modified 4-aminoalkyl imidazole substituted pyrimidinylthiourea derivatives as multifunctional agents for the treatment of Alzheimer's disease” (Eur J Med Chem, 2018).
